38 variants from the RNAGym collection of RNA variant scans (doi:10.1126/science.aae0568) can be followed below.

B1: tRNA (parent)
chain: GUUCCGUUGGCGUAAUGGUAACGCGUCUCCCUCCUAAGGAGAAGACUGCGGGUUCGAGUCCCGUACGGAACG

Variants at the floor of the assay were thinned out.

The variants in this series derive from B1. Nature of the series: yeast fitness relative to wild type (ratio to wild type); higher = fitter; tRNA-Arg(CCU), competitive growth, 37 C, YPD. Put shortly:
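A pool of Saccharomyces cerevisiae strains, each with a tRNA-Arg(CCU) gene variant at the native genomic locus, was competed in YPD at 37°C for 24 hours across six parallel replicates. The variants had been chemically synthesised at a 3% per-site mutation rate over 69 sites, and gene amplicons before and after competition were read by 100-nucleotide paired-end sequencing. Darwinian fitness relative to wild type rested on changes in genotype frequencies. Genotypes required ≥ 100 starting reads, and estimates < 0.5 were set to 0.5.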
Consider GUUCCGUUGGCGUAAUGGUAGCACGUCUCCCUCCUAAGGAGAAGACUGCGGGUUCGAGUCCCGUAGGGAACG [A21G G23A C66G], for which the yeast fitness is not above 0.5.

As to GUUCCGUUGGCGUAAUGGUAUCGCGUCUCCCUCCUAAGGCGUAGACUGUCGGUUCGAGUCCCAUAUGGAACG [A21U A40C A42U C49U G50C G63A C66U], the yeast fitness is not above 0.5.

As for GUUCCGUUGGCGUAAUGGUAGCGCGUCUCCCUCGUAAGGAGAAGACUGCGGGUUCAAGUCCCGUAGGGAACG [A21G C34G G56A C66G], the yeast fitness was not above 0.5.

With GUUCCGUUGGCGUAAUGGUAGCGCGUCUCCCUCCUAAGGAGAAGACUGGGGGUUCGAGCCCCGUACGGAACG [A21G C49G U59C], the yeast fitness came out at 0.583.

On to GUUCCGUUGGCGUAAUGGUAGCGCGUCUCCCUCCUAAGGAGAAGACUGCGGGUUCGAGUCCUGUACGGAACG [A21G C62U], for which the yeast fitness was determined as 0.924.

As to GUUCCGUUGGCGUAAUGGUAGCGCGUCUCCCUCCUAAGGAGAAGACUGCGGGUUUGAGUCCCGUAUGGAACG [A21G C55U C66U], the yeast fitness was not above 0.5.

Consider GUUCCGUUGGCGUAAUGGUAGCGCGUCUCCCACCUAAGGAGAAGACUGCGGGUUCGAGUCCCGUAUGGAACG [A21G U32A C66U], for which the yeast fitness turned out to be 0.512.

Turning to GUUCCGUUGGCGUAAUGGUAGCGCGUCUCCCUCCUAAGGAGAAGACUGCGGGUUCGAGUCCCGUAUGGAACG [A21G C66U], the yeast fitness worked out at 0.858.

For the variant GUUCCGUUGGCGUAAUGGUAGCGCGUCUCCCUCCUAAGGAGAAGACUGUGGGUUCGAGUCCCGUACGGAACG [A21G C49U], the yeast fitness was found to be 0.994.

Regarding GUUCCGUUGGCGUAAUGGUAUUGCGUCUCCCUCCUAAGGAGAAGACUCCGGGUUCGAGUCCCGUGUGGAACG [A21U C22U G48C A65G C66U], the yeast fitness is not above 0.5.

Take GUUCCGUUGGCGUAAUGGUAGCGCGCGUCCCUCCUAAGGAGAAGACUCCGGGUUCGAGUCCCGUACAGAACG [A21G U26C C27G G48C G67A]: the yeast fitness was not above 0.5.

Turning to GUUCCGUUGGCGUAAUGGUAUCGCGUCUCCCUCCUAUGGAGAAGACUGCGGGUUCGAGUCCCGUACGGAACG [A21U A37U], the yeast fitness came to 0.672.

Consider GUUCCGUUGGCGUAAUGGUAUCGCGUCUCCCUCCUCAGAAGAAGACUGCGGGUUCGAGUCCCGUACGGAACG [A21U A36C G39A], for which the yeast fitness was 0.58.

In the case of GUUCCGUUGGCGUAAUGGUAGCGCGUCUCCCCCCUAAGGAGAAGACUGCGGGUUCGAGUCCCGUUCGAAACG [A21G U32C A65U G68A], the yeast fitness came out at 0.63.

Consider GUUCCGUUGGCGUAAUGGUAUGGCGUCUCCCUCCUAAGGAGAAGACUGCGGGUUCGAGUCCCGUAUGGAACG [A21U C22G C66U], for which the yeast fitness came to 0.568.

Regarding GUUCCGUUGGCGUAAUGGUAUCGGGUCUCCCUCCUAAGGAGAAGACUGAGGGUGCGAGUCCCGUACGGAACG [A21U C24G C49A U54G], the yeast fitness came out at 0.56.

Regarding GUUCCGUUGGCGUAAUGGUAGCGCGUCUCCCUCGUAAGGGGAAGACUGCGGGUUCGAGUCCCGUACGGAACG [A21G C34G A40G], the yeast fitness turned out to be 0.572.

With GUUCCGUUGGCGUAAUGGUAGCGCGUCUCCCUCCUAAGGAGAAGACUGCGGGUUCGAGUCACGUACAGAACG [A21G C61A G67A], the yeast fitness was found to be 0.532.

As to GUUCCGUUGGCGUAAUGGUAUCGCGUCUCCCUCCUAUGGUGAAGACUGCCGGUUCCAGUCCCGUACGGAACG [A21U A37U A40U G50C G56C], the yeast fitness is not above 0.5.

For the variant GUUCCGUUGGCGUAAUGGUAUCGCGUCUCCCUCCUAAGGAGGAGACUGCGGGUUCGAGUCCAGUACGGAACG [A21U A42G C62A], the yeast fitness was not above 0.5.

On to GUUCCGUUGGCGUAAUGGUAGCGCGUCUCCCUCCUAAGGAGAAGAUUGCGGGUUCGAGUCCCGUACGGAACG [A21G C46U], for which the yeast fitness worked out at 0.97.

As to GUUCCGUUGGCGUAAUGGUAGCGCGUCUCCCUCCUAAGGAGAAGAAUGCGGGUUCGAGUCCCGUACGGAACG [A21G C46A], the yeast fitness turned out to be 1.01.

Turning to GUUCCGUUGGCGUAAUGGUAUCGCGUCUCCCUCCUAAGGAGAAGACUGCGGGUUCGAGUCCCGUACGGAUCG [A21U A70U], the yeast fitness amounted to 0.754.

On to GUUCCGUUGGCGUAAUGGUAGCGCGUCUCCCUCCUAAGGAGAACACUGCGGGUUCGAGUCCCGUACGGUACG [A21G G44C A69U], for which the yeast fitness is 0.681.

For the variant GUUCCGUUGGCGUAAUGGUAGCGCGUCUCCCUCCUAAGGAGAAGACUGCAGGUUUGAGUCCCGCACGGAACG [A21G G50A C55U U64C], the yeast fitness is not above 0.5.

With GUUCCGUUGGCGUAAUGGUAGCGCGUCUCCCUCCUAAGGAGAAGACUGCGGGUUCGAGUCCCGUACGUAACG [A21G G68U], the yeast fitness was determined as 1.07.

For GUUCCGUUGGCGUAAUGGUAGCGCGUCUCCCUCCUAAGGAGAAGACUGCGGGUUCGAGUCCCGUACGCAACG [A21G G68C], the yeast fitness worked out at 0.949.

For GUUCCGUUGGCGUAAUGGUAUCGCGUCUUCCUCCUAAGGAGAAGACUACGGGUCCGAGUCCCGUACGGAACG [A21U C29U G48A U54C], the yeast fitness was not above 0.5.

GUUCCGUUGGCGUAAUGGUAUCGCGUCUCCCUCCUAAGGAGAAGACUGCGGGUUCGAGUCCCGUUCGGAACG [A21U A65U]: the yeast fitness was 0.793.

Turning to GUUCCGUUGGCGUAAUGGUAGCGCGUCGCCCUCCUAAGGAGAAGACUGCGGGUUCGAGUCCGGUACGGAACG [A21G U28G C62G], the yeast fitness is not above 0.5.

As to GUUCCGUUGGCGUAAUGGUAUCGCGUCUGCCUCCUAAGGAGAAGACUGGGGGUUCGAGUCCCGUACGGAACG [A21U C29G C49G], the yeast fitness came out at 0.519.

In the case of GUUCCGUUGGCGUAAUGGUAUCGCGUCUCCCUCCUAAGGAGGAGACUGCGGGUUCGAGAACCGUACGGUACG [A21U A42G U59A C60A A69U], the yeast fitness was not above 0.5.

For the variant GUUCCGUUGGCGUAAUGGUAGCGCGUCUCCCUCCUAAGGAGAAGACUGCGGGUUCGAGUCGUGUACGGAACG [A21G C61G C62U], the yeast fitness is not above 0.5.

Consider GUUCCGUUGGCGUAAUGGUAGCGCGUCUCCCUCCUAAGGAGAAGACUGCGGGUUAGAGUCCCGUACGGAACG [A21G C55A], for which the yeast fitness stood at 0.641.

With GUUCCGUUGGCGUAAUGGUAGCGCGUCUCCCUCCUAAGGAGAAGACUGCGGGUUGGAGUCCCGUACGGAACG [A21G C55G], the yeast fitness worked out at 0.671.

With GUUCCGUUGGCGUAAUGGUAUGGCGUCUCCCUCCUAAGGAGAAGACUGCGGGUUCGAGCCCCGUACGGAACG [A21U C22G U59C], the yeast fitness was not above 0.5.

As for GUUCCGUUGGCGUAAUGGUAGCGCGUCUCCCUCCUAAGGAGAAGACUGCGGGUUCGAGCCCCGUACGGAACG [A21G U59C], the yeast fitness was 0.883.

For GUUCCGUUGGCGUAAUGGUAUCGCGUCUCCCUCCUAUGGAGAAGACUGCGGGUUCGAGUGCCGUACGGAACG [A21U A37U C60G], the yeast fitness came to 0.608.
